According to ChEMBL document CHEMBL3045103, “Antimicrobial and antiurease activities of newly synthesized morpholine derivatives containing an azole nucleus” (Med Chem Res, 2013):
The source made the active and inactive calls.

Assays:
Type in all cases: functional
Pseudomonas aeruginosa = test: Antibacterial activity against Pseudomonas aeruginosa ATCC 43288 after 18 to 24 hr by double microdilution method
Outline: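 Double microdilution in Mueller–Hinton broth, pH 7.3; plates incubated 18–24 h at 35 °C; MIC (μg/mL) determined. Compounds dissolved in hexane as 20.000 μg/mL stock.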

Bacillus cereus = test: Antibacterial activity against Bacillus cereus 702 Roma after 18 to 24 hr by double microdilution method
Outline: (§1)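 Compounds dissolved in […] as 20.000 μg/mL stock solutions. Tested quantitatively by double microdilution in Mueller–Hinton broth at pH 7.3, with plates incubated 18–24 h at 35 °C. Read-out is the minimal inhibition concentration (MIC) in μg/mL.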

[1] = tested on: Yersinia pseudotuberculosis; test: Antibacterial activity against Yersinia pseudotuberculosis ATCC 911 after 18 to 24 hr by double microdilution method; outline: as §1
Staphylococcus aureus = test: Antibacterial activity against Staphylococcus aureus ATCC 25923 after 18 to 24 hr by double microdilution method; outline: as §1
Enterococcus faecalis = test: Antibacterial activity against Enterococcus faecalis ATCC 29212 after 18 to 24 hr by double microdilution method; outline: as §1
[2] = tested on: Mycolicibacterium smegmatis; test: Antibacterial activity against Mycobacterium smegmatis ATCC 607 after 48 to 72 hr by double microdilution method
Outline: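 Compounds dissolved in hexane as 20.000 μg/mL stock solutions. MIC (μg/mL) determined quantitatively by double microdilution, using Brain Heart Infusion broth as the growth medium for M. smegmatis.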

Measured: MIC

NNC(=O)CNc1ccc(N2CCOCC2)nc1
not listed: [2]
inactive: all other assays above

O=C(CNc1ccc(N2CCOCC2)nc1)N/N=c1\sc(-c2ccc(Cl)cc2)cn1-c1ccccc1
inactive: all assays above

O=C(CNc1ccc(N2CCOCC2)nc1)N/N=C/c1ccc(Br)cc1
not listed: [2]
inactive: all other assays above

O=C(CNc1ccc(N2CCOCC2)nc1)N/N=C1\SCC(=O)N1c1ccccc1
inactive: all assays above

Sc1nnc(CNc2ccc(N3CCOCC3)nc2)o1
inactive: all assays above

O=C(CNc1ccc(N2CCOCC2)nc1)NNC(=S)Nc1ccccc1
not listed: [2]
inactive: all other assays above

O=C(CNc1ccc(N2CCOCC2)nc1)N/N=C/C=C/c1ccccc1
inactive: all assays above

CCOC(=O)CNc1ccc(N2CCOCC2)nc1
not listed: [2]
inactive: all other assays above

Sc1nnc(CNc2ccc(N3CCOCC3)nc2)n1-c1ccccc1
not listed: [2]
inactive: all other assays above
